Screens: PubChem BioAssay, Sanford-Burnham Center for Chemical Genomics
eIF4H inh: inhibitors of RNA binding by human eIF4H. AID 2012. inhibition, % at 35 µM. hit rate 0.94% among 290,000. eIF4H fluorescence polarization binding assay;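 further: calls also rest on retests at 20 µM and on dose response follow-up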
MLLE-PAM2 inh: blocks PAM2 peptide binding to the PABP1 MLLE domain. GST-MLLE / FITC-PAM2 fluorescence polarization. AID 588489. hit rate 0.36% among 360,000. inhibition, % at 20 µM; in the data active means inhibition above about 35%, passing the limit was not always enough;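 further: plate controls were DMSO wells with GST-MLLE for no effect and wells lacking GST-MLLE protein for full effect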
SKN-1 inh: inhibitors of C. elegans SKN-1; AID 624304; hit rate 0.49% among 360,000; C. elegans VP596 Pgst-4::GFP/RFP ratio, acrylamide-induced, 24 h; inhibition, % at 21.8 µM;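 active means interference check ratio from 0.5 to 1.5 plus GFP to RFP signal ratio inhibition reaching or exceeding a fixed threshold, cut at about 30% in these data, passing the limit was not always enough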
PABP polyA inh: PABP-poly(A) binding inhibition; P11940; PABP-poly(A) RNA binding, fluorescence polarization; inhibition, % at 35 µM; hit rate 1% among 290,000;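 further: calls also rest on retests at 20 µM and on dose response follow-up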
MT1-MMP act inh: MT1-MMP (human) activation inhibition; AID 651647; hit rate 0.061% among 360,000; P50281; HT1080 RFP-PRO-GFP cells, GFP/RFP ratio fluorescence, overnight; percent of plate control window, DMSO zero; GFP/RFP ratio change, % at 20 µM;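 active means GFP/RFP ratio change of at least 30% with cell ATP level not reduced by more than half and red fluorescence within 50% of control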
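Assay system: HT1080 RFP-PRO-GFP cells | Dosing: 20 µM single dose, 1% DMSO | Incubation: Cells overnight before dosing, compound overnight, 37 °C, 5% CO2 | Evaluation: GFP/RFP fluorescence ratio | Control set: DMSO-only wells and HT1080 RFP-L50D-GFP cell wells as references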
The depositor's hits bear a star; ? = inconclusive; nt = no result given; + = active, no number. Most compounds without a hit are left out; they make up all but 1.7% or so of the library. Unless noted, how the calls were made is not given here.

SMILES	eIF4H inh	MLLE-PAM2 inh	SKN-1 inh	PABP polyA inh	MT1-MMP act inh
CCCN1CCN(CCCNC(=O)c2ccc(NC(=O)C3=C(C)OCCS3)cc2)CC1	2	-7	16	9	0
Cc1cc(CN(C)C(=O)c2ccc3nc(Cc4ccccc4F)oc3c2)on1	-12	-12	-13	0	4
COc1ccc(-c2nnc(SCC(=O)NCc3ccco3)o2)cc1	-1	-43	-3	3	2
CC1CC(C)CN(C(=O)CCc2ccccc2)C1 (stereo not given)	+	1	-10	97	-4
Cc1ccc(Cl)cc1NC(=O)Cn1c(C)csc1=O	nt	-13	-8	nt	1
CS(=O)(=O)c1ccc2nc(NC3(C(F)(F)F)N=C4SCCN4C3=O)sc2c1 (stereo not given)	-12	42*	7	-4	0
Clc1ccc(C2=CC(c3ccco3)n3ncnc3N2)cc1 (stereo not given)	?	160	26	79*	-215
Cc1c2ccccc2cc[n+]1CCCS(=O)(=O)[O-]	5	-2	2	0	0
COc1cccc2cc(-c3ccnc(=S)[nH]3)oc12	-1	nt	nt	9	nt
CCCCN1C[C@H](Cc2ccccc2)[C@@H](CC(=O)NC)C1=O	nt	11	0	nt	1
CCn1nnc2cc(C(=O)NCCc3ccccc3F)ccc21	1	-3	-19	-8	4
Cc1ccc2c([N+](=O)[O-])c(C)ccc2n1	-6	2	35*	5	-9
O=C(COC(=O)Cc1ccc(Cl)cc1)NC1CCCC1	nt	0	2	nt	-2
CC(=O)Nc1ccc(/C=C/c2noc(-c3ccccc3O)n2)cc1	-1	-15	-5	-8	-3
CCOC(=O)C1=C(O)/C(=C\c2cccs2)N=C1C	-7	-7	9	3	6
COc1cc(C)c(Cl)cc1S(=O)(=O)NCc1ccccn1	1	12	19	3	1
COc1cccc(C(=O)NCC(=O)N2CCC3(CC2)NCCc2[nH]cnc23)c1	nt	4	36*	nt	2
CN(c1ccccc1)S(=O)(=O)c1cccc(C(=O)OCC(=O)NCCCN2CCCC2=O)c1	10	12	-8	64*	1
COC(=O)c1sc(=S)sc1C(=O)OC	8	52*	11	2	11
Cc1ccc(S(=O)(=O)NC(C(=O)N2CCN(S(=O)(=O)c3cccc(F)c3)CC2)C(C)C)cc1 (stereo not given)	nt	27	-11	nt	-5
COc1cc(/C=C/C(=O)OCC(=O)Nc2ccc(S(N)(=O)=O)cc2)ccc1O	52*	-19	-8	23*	5
COc1cccc(CCNc2ccc(N3C(=O)CC(C)C3=O)cc2[N+](=O)[O-])c1 (stereo not given)	-6	17	1	6	17
CCc1ccccc1NC(=O)CCS(=O)(=O)c1ccc(OC)cc1	54*	16	-4	3	-5
O=S(=O)(NCCCSc1ccccc1)c1ccccc1F	-9	43*	18	-2	-2
Oc1ccccc1N=Cc1ccc[nH]1	49*	17	-19	81*	-1
SMILES	eIF4H inh	MLLE-PAM2 inh	SKN-1 inh	PABP polyA inh	MT1-MMP act inh
Clc1cccc(CSc2ncn(-c3ccccc3)n2)c1	-4	33	49*	-3	-1
COc1ccc(NC(=O)C(c2ccc(C)cc2)N(C)C(=O)Cc2cccs2)cc1 (stereo not given)	63*	1	-2	5.4*	-25
CC1=NOC(=O)/C1=C/c1ccc(-c2ccc(Cl)cc2)o1	8	5	37*	7	-6
O=C(O)c1cccc(-n2cccc2/C=C\[N+](=O)[O-])c1	99	-53	-7	58*	1
CC1CC=C2C(C#N)=C(N)C(C#N)(C#N)C(c3cccs3)C2C1 (stereo not given)	123*	80	-21	124*	-48
CCCCN1C(=O)Cc2c1nc(N)c1c(N)nc(N(CCC)CCC)c(C#N)c21	10	14	-17	13	3
CCC1(C)Cc2ccccc2/C(=C/C(=O)N2CCCCC2)N1 (stereo not given)	30	24	7	66*	-3
Cc1[nH]n(-c2ncc(-c3ccc(Cl)cc3)s2)c(=O)c1C(c1ccc(Cl)cc1)C(C#N)C#N (stereo not given)	86	5	9	5.9*	7
CSCCC(C(=O)NC1CCCC1)n1c(-c2ccncc2)nc2ccccc21 (stereo not given)	nt	nt	2	nt	3
O=C1C=CC(=Nc2ccc3c(c2)Cc2cc(F)ccc2-3)O1	nt	26	-5	nt	-1
O=C(COC(=O)c1cc(-c2ccco2)nc2ccccc12)NCc1ccccc1	67	27	9	21	-9
Cc1ccc(S(=O)(=O)NC(C)C(=O)N2CCOCCOCCOCCOCC2)cc1 (stereo not given)	-3	-10	-16	6	4
O=C(CCS(=O)(=O)c1ccc(Br)cc1)NCc1ccc(F)cc1	87*	6	-3	29	2
CCCCCCN=C(C)c1ccccc1O	2	-18	6	0	0
N#Cc1ccsc1NC(=O)COC(=O)c1ccc2ccccc2c1	56	-34	11	3.5*	-8
c1csc(-c2cn3ccc4ccccc4c3n2)c1	-8	-9	39*	-2	1
CC(C)CCNC(=O)NC(=O)COc1ccccc1C#N	4	16	38*	3	10
Clc1cccc(Nc2nc(-c3cccnc3)cs2)c1	0	-6	18	6	2
c1ccc(CCNc2nnnn2-c2ccccc2)cc1	0	-1	37*	-6	1
O=C(Nc1nc(SCc2ccc(F)cc2)ns1)c1ccco1	3	12	54*	3	-3
COc1ccc(S(=O)(=O)N2CCN(C(=O)COc3ccc(C)c(C)c3)CC2)cc1OC	10	5	5	1	-5
COCCN(CCOC)Cc1c(O)ccc2c1O/C(=C\c1ccc(C)o1)C2=O	51*	-1	9	36	-51
C[C@H](CO)N1C[C@H](C)[C@H](CN(C)S(=O)(=O)c2ccc(F)cc2)OCc2cnnn2CCCC1=O	nt	8	10	nt	2
COc1ccc(-c2cc3ccc(OC(C)C(=O)O)cc3oc2=O)cc1 (stereo not given)	-3	3	-8	9	-20
O=C(NCc1ccc2c(c1)OCO2)c1cccc([N+](=O)[O-])c1	2	13	2	-4	0
COc1cc(/C=C/C(=O)Nc2ccc(C)cc2)cc(OC)c1OC	2	6	-3	11	4
CCC(=NN=C(CC)c1ccccc1O)c1ccccc1O	nt	0	-2	nt	1
CN(C)c1ccc(C(=O)/C=C/c2ccc(Br)cc2)cc1	-10	-26	16	-12	-3
